Reference: ChEMBL document CHEMBL4145485, “Design, synthesis, biological evaluation and docking studies of new 3-(4,5-dihydro-1H-pyrazol/isoxazol-5-yl)-2-phenyl-1H-indole derivatives as potent antioxidants and 15-lipoxygenase inhibitors” (Eur J Med Chem, 2018)
≈ marks a conversion by molar mass, not a printed value.

Columns and labels:
[1] = Antioxidant activity assessed as superoxide dismutase-like activity by measuring inhibition of xanthine oxidase-induced superoxide anion level measured ever 30 secs for 5 mins by NBT reduction assay; format: functional
Outline: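 Kit-based assay at room temperature in cuvettes: reaction buffer, xanthine and NBT, then test compound ([…]), then xanthine oxidase. A550 read every 30 s from 30 s to 5 min 30 s. Rate per minute compared with a negative control gives % inhibition. IC50 from non-linear dose-response, mean ± SEM of three. Ascorbic acid as reference.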

[2] = Antioxidant activity assessed as inhibition of DPPH radical formation after 30 mins; format: functional
Outline: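 Test compound at […] mixed 1:1 with […], kept dark at room temperature 30 min, absorbance read at 517 nm. Ascorbic acid as positive control, DMSO as blank. % scavenging taken against a no-compound control. IC50 by linear regression of the dose-response, in mg/mL, mean ± SD of three replicates.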

[3] = Antioxidant activity in PBS buffer assessed as NO scavenging activity after 90 mins in presence of sodium nitroprusside by Griess assay; format: functional
Outline: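 Test compound at […] mixed 1:1 with 10 mM sodium nitroprusside in PBS pH 7.4, held 90 min at room temperature. Equal volume of Griess reagent (1% sulphanilamide, 0.1% naphthyl ethylene diamine in 2.5% […]) added, absorbance at 546 nm. Ascorbic acid as positive control, DMSO as blank. IC50 by linear regression, mg/mL, mean ± SD of three.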

[4] = Inhibition of soybean 15-LOX using arachidonic acid or linoleic acid as substrate preincubated with enzyme followed by substrate addition up to 5 mins by chromogenic method; set-up: species or system Glycine max
Outline: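 Kit-based assay: soybean LOX pre-mixed with test compound ([…], in DMSO), started with arachidonic or linoleic acid, shaken at least 5 min. Chromogen added to stop and develop, absorbance at 490–500 nm. Quercetin as positive control, DMSO as 100% activity, buffer as blank. IC50 from non-linear dose-response of % inhibition.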

[5] = Potency index, ratio of ascorbic acid IC50 to compound IC50 for antioxidant activity assessed as superoxide dismutase-like activity by measuring inhibition of xanthine oxidase-induced superoxide anion level; format: functional
Glycine max = experiment: Potency index, ratio of quercetin IC50 to compound IC50 for inhibition of soybean 15-LOX
[6] = Potency index, ratio of ascorbic acid IC50 to compound IC50 for antioxidant activity in PBS buffer assessed as NO scavenging activity; format: functional
[7] = Potency index, ratio of ascorbic acid IC50 to compound IC50 for antioxidant activity assessed as inhibition of DPPH radical; format: functional

Row | IC50 [1] [µM] | IC50 [2] [µg/mL] | IC50 [3] [µg/mL] | IC50 [4] [µM] | Ratio IC50 (Glycine max) | Structure (SMILES) | Ratio IC50 [5] | Ratio IC50 [6] | Ratio IC50 [7]
1 | 4.27 | 107.32 (≈ 243 µM) | 52.54 | 5.14 | – | O=C(c1ccccc1)N1N=C(c2ccncc2)CC1c1c(-c2ccccc2)[nH]c2ccccc12 (configuration not stated) | – | – | –
2 | 4.26 | 117.5 (≈ 341 µM) | 233.4 | 7.51 | – | c1ccc(-c2[nH]c3ccccc3c2C2CC(c3cccs3)=NO2)cc1 (configuration not stated) | – | – | –
3 | 1.78 | 13.61 (≈ 40.2 µM) | 35.01 | 3.84 | 1.8 | c1ccc(-c2[nH]c3ccccc3c2C2CC(c3cccnc3)=NN2)cc1 (configuration not stated) | 2 | 0.7 | 1.7
4 | 4.62 | 48.21 (≈ 109 µM) | 50.33 | 7.23 | – | O=C(c1ccccc1)N1N=C(c2cccnc2)CC1c1c(-c2ccccc2)[nH]c2ccccc12 (configuration not stated) | – | – | –
5 | 5.47 | 98.54 (≈ 259 µM) | 29.14 | 8.74 | – | CC(=O)N1N=C(c2ccncc2)CC1c1c(-c2ccccc2)[nH]c2ccccc12 (configuration not stated) | – | – | –
6 | 1.87 | 59.94 (≈ 177 µM) | 70.5 | 4.89 | – | c1ccc(-c2[nH]c3ccccc3c2C2CC(c3ccncc3)=NO2)cc1 (configuration not stated) | – | – | –
7 | 2.57 | 37.97 (≈ 99.8 µM) | 29.8 | 4.56 | – | CC(=O)N1N=C(c2cccnc2)CC1c1c(-c2ccccc2)[nH]c2ccccc12 (configuration not stated) | – | – | –
8 | 3.54 | 60.7 (≈ 179 µM) | 116.7 | 6.71 | – | c1ccc(-c2[nH]c3ccccc3c2C2CC(c3cccnc3)=NO2)cc1 (configuration not stated) | – | – | –
9 | 3.54 | 23.4 (≈ 133 µM) | 24.5 | – | – | O=C1O[C@H]([C@@H](O)CO)C(O)=C1O [ASCORBIC ACID] | – | – | –
10 | 3.24 | 15.83 (≈ 46.8 µM) | 20.99 | 6.54 | – | c1ccc(-c2[nH]c3ccccc3c2C2CC(c3ccncc3)=NN2)cc1 (configuration not stated) | – | – | –
11 | 6.51 | 18.3 (≈ 53.3 µM) | 24.04 | 9.41 | – | c1ccc(-c2[nH]c3ccccc3c2C2CC(c3cccs3)=NN2)cc1 (configuration not stated) | – | – | –
12 | 5.41 | 33.1 (≈ 93.9 µM) | 37.1 | 9.32 | – | CN1N=C(c2ccncc2)CC1c1c(-c2ccccc2)[nH]c2ccccc12 (configuration not stated) | – | – | –

Row | Structure (SMILES) | IC50 [1] [µM] | IC50 [2] [µg/mL] | IC50 [3] [µg/mL] | IC50 [4] [µM] | Ratio IC50 (Glycine max) | Ratio IC50 [5] | Ratio IC50 [6] | Ratio IC50 [7]
13 | O=c1c(O)c(-c2ccc(O)c(O)c2)oc2cc(O)cc(O)c12 [QUERCETIN] | – | – | – | 6.87 | – | – | – | –
